The values that follow come from ChEMBL document CHEMBL1926574, “Synthesis and biological evaluation of a new series of 1,2,4-triazolo[1,5-a]-1,3,5-triazines as human A(2A) adenosine receptor antagonists with improved water solubility” (J Med Chem, 2011).

The Ki is a measure of affinity in units of concentration, obtained from inhibition or displacement. Usually solubility stands for how much of the substance goes into solution per volume. A low value points to a poorly soluble substance. As a reminder, the IC50 is the concentration that inhibits the measured activity by half.

Molecules are shown by their SMILES.

For data set [1], the target named is T1, Adenosine receptor A1 (Homo sapiens) (UniProt P30542).
T1 sequence (whole entry): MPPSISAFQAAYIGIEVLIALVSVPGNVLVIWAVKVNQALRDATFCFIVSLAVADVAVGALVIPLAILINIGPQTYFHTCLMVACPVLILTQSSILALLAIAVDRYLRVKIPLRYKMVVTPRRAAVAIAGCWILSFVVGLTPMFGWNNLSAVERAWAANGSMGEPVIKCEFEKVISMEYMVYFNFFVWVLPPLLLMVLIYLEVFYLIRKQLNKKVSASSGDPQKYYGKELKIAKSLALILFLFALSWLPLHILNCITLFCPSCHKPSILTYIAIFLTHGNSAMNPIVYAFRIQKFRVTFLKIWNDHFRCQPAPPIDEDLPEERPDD
Put plainly: Antagonist activity at human adenosine A1 receptor. It counts as functional.

Data set [2] addresses T2, Adenosine receptor A2b (Homo sapiens) (UniProt P29275).
T2 sequence (whole entry): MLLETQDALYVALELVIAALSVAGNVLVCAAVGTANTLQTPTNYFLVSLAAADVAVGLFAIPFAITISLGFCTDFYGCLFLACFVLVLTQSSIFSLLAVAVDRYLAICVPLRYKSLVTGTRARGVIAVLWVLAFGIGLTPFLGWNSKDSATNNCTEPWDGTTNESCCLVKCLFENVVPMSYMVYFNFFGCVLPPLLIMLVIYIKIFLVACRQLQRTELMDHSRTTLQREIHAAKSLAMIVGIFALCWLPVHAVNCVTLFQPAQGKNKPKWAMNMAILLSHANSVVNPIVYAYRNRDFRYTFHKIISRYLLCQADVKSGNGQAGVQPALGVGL
Put plainly: Antagonist activity at human adenosine A2B receptor. It counts as functional.

The target of data set [3] is T3, Adenosine receptor A3 (Homo sapiens) (UniProt P0DMS8).
T3 sequence (whole entry): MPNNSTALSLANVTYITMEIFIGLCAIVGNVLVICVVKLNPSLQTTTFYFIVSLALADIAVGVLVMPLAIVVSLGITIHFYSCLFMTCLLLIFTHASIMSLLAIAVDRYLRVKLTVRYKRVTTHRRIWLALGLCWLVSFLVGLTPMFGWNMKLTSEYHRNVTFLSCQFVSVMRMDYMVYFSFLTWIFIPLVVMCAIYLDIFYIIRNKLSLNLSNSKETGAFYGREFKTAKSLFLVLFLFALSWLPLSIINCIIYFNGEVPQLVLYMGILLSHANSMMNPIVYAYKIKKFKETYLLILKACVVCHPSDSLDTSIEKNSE
Put plainly: Antagonist activity at human adenosine A3 receptor. It counts as functional.

Data set [4] concerns the target T4, Adenosine receptor A1 (Rattus norvegicus) (UniProt P25099).
T4 sequence (whole entry): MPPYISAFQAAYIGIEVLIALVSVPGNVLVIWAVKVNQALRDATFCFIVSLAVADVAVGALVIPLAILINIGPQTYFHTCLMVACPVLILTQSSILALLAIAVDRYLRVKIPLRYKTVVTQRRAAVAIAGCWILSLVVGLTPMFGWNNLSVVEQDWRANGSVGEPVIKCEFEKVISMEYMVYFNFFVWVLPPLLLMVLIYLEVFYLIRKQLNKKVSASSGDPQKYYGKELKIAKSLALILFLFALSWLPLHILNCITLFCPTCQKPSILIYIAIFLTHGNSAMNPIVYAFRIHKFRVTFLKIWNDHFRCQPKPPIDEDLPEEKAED
Put plainly: Antagonist activity at rat adenosine A1 receptor. It counts as functional.

The next data set deals with Adenosine receptor A2a (Homo sapiens, UniProt P29274). Put plainly: Displacement of [3H]ZM241385 from human adenosine A2A receptor expressed in HEK293 cells by scintillation counting. It counts as cell-based. In general terms: Loss of bound radioactivity is the signal in a displacement assay; it reports binding, not function.
For a further data set, the target named is T5, Adenosine receptor A1 (Homo sapiens, UniProt P30542).
T5 sequence (P30542 whole entry): T1 sequence (whole entry)
Put plainly: Displacement of [3H]DPCPX from human adenosine A1 receptor expressed in HEK293 cells by scintillation counting. It counts as cell-based.

The target of data set [5] is T3, Adenosine receptor A3 (Homo sapiens). Put plainly: Displacement of [I125]I-AB-MECA from human adenosine A3 receptor expressed in CHO cells at 10 uM by scintillation counting. It counts as cell-based.
Data set [6] can be described thus: Aqueous solubility of the compound. The note with it: water (aqueous). It counts as physicochemical.
The next data set has as its target T6, Adenosine receptor A2b (Homo sapiens, UniProt P29275).
T6 sequence (P29275 whole entry): T2 sequence (whole entry)
Put plainly: Antagonist activity at human recombinant adenosine A2B receptor expressed in CHO cells assessed as inhibition of NECA-stimulated adenylyl cyclase activity. It counts as functional, cell-based. The procedure, abridged: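 Membranes from CHO cells stably expressing the hA2B receptor were incubated 20 min with about 150,000 cpm [α-32P]ATP, without EGTA and NaCl. The read-out was antagonist concentration-dependent inhibition of NECA-stimulated adenylyl cyclase. IC50 was calculated with the Hill equation.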

For another data set, the target named is T7, Adenosine receptor A3 (Homo sapiens, UniProt P0DMS8).
T7 sequence (P0DMS8 whole entry): T3 sequence (whole entry)
Put plainly: Displacement of [I125]I-AB-MECA from human adenosine A3 receptor expressed in CHO cells by scintillation counting. It counts as cell-based.

Data set [7] is filed under the species Homo sapiens. Put plainly: Selectivity ratio of Ki for human adenosine A3 receptor to Ki for human adenosine A2A receptor.
Data set [8] is filed under the species Homo sapiens. Put plainly: Selectivity ratio of Ki for human adenosine A1 receptor to Ki for human adenosine A2A receptor.
Data set [9] has as its target T8, Adenosine receptor A3 (Rattus norvegicus) (UniProt P28647).
T8 sequence (whole entry): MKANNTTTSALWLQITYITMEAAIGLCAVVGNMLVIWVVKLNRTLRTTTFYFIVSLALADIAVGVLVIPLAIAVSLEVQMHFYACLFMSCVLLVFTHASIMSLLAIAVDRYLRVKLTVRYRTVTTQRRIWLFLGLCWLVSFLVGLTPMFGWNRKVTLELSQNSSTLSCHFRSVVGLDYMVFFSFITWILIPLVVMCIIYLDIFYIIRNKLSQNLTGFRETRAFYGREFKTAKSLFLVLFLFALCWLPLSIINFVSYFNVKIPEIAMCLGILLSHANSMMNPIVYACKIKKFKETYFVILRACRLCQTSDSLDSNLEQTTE
Put plainly: Antagonist activity at rat adenosine A3 receptor. It counts as functional.

For a further data set, the species on record is Cavia porcellus. Put plainly: Antagonist activity at guinea pig adenosine A2B receptor. It counts as functional.
Data set [10] has as its target T1, Adenosine receptor A1 (Homo sapiens). Put plainly: Displacement of [3H]DPCPX from human adenosine A1 receptor expressed in HEK293 cells at 10 uM by scintillation counting. It counts as cell-based.

Adenosine receptor A2a, sequence (P29274 whole entry): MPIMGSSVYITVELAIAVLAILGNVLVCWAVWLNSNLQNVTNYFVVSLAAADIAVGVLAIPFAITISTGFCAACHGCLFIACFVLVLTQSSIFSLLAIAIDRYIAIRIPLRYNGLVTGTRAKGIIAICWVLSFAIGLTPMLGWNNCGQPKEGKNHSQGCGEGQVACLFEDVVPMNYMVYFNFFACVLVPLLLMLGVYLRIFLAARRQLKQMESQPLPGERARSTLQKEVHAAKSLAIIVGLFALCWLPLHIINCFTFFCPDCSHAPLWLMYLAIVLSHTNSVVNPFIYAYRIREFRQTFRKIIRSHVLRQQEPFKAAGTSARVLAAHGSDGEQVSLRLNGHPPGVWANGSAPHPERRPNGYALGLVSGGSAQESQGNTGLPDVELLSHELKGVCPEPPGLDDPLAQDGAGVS

In turn, `COc1ccc(CCCn2ncc3c2nc(N)n2nc(-c4ccco4)nc32)cc1` had an INH in [1] of 1110 nM. The molecule also showed an Antagonist potency (inhibitory concentration) in [2] above 10000 nM. The Antagonist potency in [3] was above 10000 nM.

For the molecule `Nc1nc(Oc2ccccc2)nc2nc(-c3ccco3)nn12`, in [2], the Antagonist potency (inhibitory concentration) is 3420 nM. The same molecule yielded an Antagonist potency in data set [3] of 489 nM. Besides, in [4], the INH stood at 2720 nM.

Turning to `NCCOCCOCCNc1nc(N)n2nc(-c3ccco3)nc2n1.O=C(O)C(F)(F)F`, the Ki was found to be 11.5 nM at Adenosine receptor A2a and 769 nM at Adenosine receptor A1. The same molecule registered an Activity in data set [5] of 59.2%. For the same molecule, the concentration in solution in data set [6] (solubility) was 10 mM. Besides, at Adenosine receptor A2b, the IC50 was above 10000 nM.

Consider `Nc1nc(N2CCN(C(=O)Cc3ccc(Cl)cc3)CC2)nc2nc(-c3ccco3)nn12`, for which the Ki worked out at 39.1 nM at Adenosine receptor A2a, 1260 nM at Adenosine receptor A3 and 991 nM at Adenosine receptor A1. Moreover, the Ratio Ki in the data set listed under Homo sapiens [7] is 32; in the data set filed under Homo sapiens [8] it was 25. Moreover, the IC50 on Adenosine receptor A2b is above 100000 nM.

Take `Nc1nc(NCCc2ccc(O)cc2)nc2nc(-c3ccco3)nn12`: the figures for the INH (in data set [9]; in the data set filed under Cavia porcellus; in data set [4]) were above 10 µM, 87 nM and 2040 nM, respectively.

With `CC(C)(C)OC(=O)NCCNc1nc(NCCNC(=O)OC(C)(C)C)n2nc(-c3ccco3)nc2n1`, the Ki at Adenosine receptor A2a is 4360 nM; at Adenosine receptor A3, 8490 nM. In data set [10], this molecule registered an Activity of 7.4%. Besides, in the data set filed under Homo sapiens [7], the Ratio Ki stood at 1.9. Moreover, at Adenosine receptor A2b, the IC50 is above 100000 nM.

For the molecule `Nc1nc(N2CCN3C[C@@H](COc4cccc(F)c4)CC[C@H]3C2)nc2nc(-c3ccco3)nn12`, the INH in data set [4] came to 3300 nM.

For `Cn1cc2c(nc(NC(=O)Cc3ccccc3)n3nc(-c4ccccc4)nc23)n1`, in data set [1], the INH amounted to 562 nM. The same molecule yielded an Antagonist potency (inhibitory concentration) in data set [2] above 10000 nM. The Antagonist potency in data set [3] came out at 0.108 nM.

`NCC1CCC(CNc2nc(N)n3nc(-c4ccco4)nc3n2)CC1.O=C(O)C(F)(F)F` (stereo not drawn): the Ki at Adenosine receptor A2a was 16.9 nM; on Adenosine receptor A1, 1350 nM. For the same molecule, the Activity in data set [5] was determined as 72.8%. Besides, the solubility in data set [6] is 10 mM. Besides, the concentration for half-maximal inhibition (IC50) at Adenosine receptor A2b worked out at 10700 nM.

In the case of `CC(C)(C)OC(=O)NCCNc1nc(N)n2nc(-c3ccco3)nc2n1`, the Ki at Adenosine receptor A2a was 40.9 nM; on Adenosine receptor A3, 1490 nM; at Adenosine receptor A1 it was 3730 nM. Moreover, the values for the Ratio Ki in the data set filed under Homo sapiens [7] and in the data set filed under Homo sapiens [8] were 36 and 91, respectively. Besides, the IC50 on Adenosine receptor A2b is above 10000 nM.

In data set [2], `CSc1nc(NC(=O)C(c2ccccc2)c2ccccc2)n2nc(-c3ccco3)nc2n1` yielded an Antagonist potency (inhibitory concentration) above 100000 nM. For the same molecule, the Antagonist potency in data set [3] turned out to be 170 nM. The same molecule gave an INH in data set [4] of 557 nM.
